Experimental data: publication PMC10963893 (eBioMedicine, 2024)
Converted amounts (≈) assume the structure as drawn.

Experiments:
K. pneumoniae Ecl8 = test: Broth micro-dilution MIC / dose-response growth inhibition; assay type: cell-based, Klebsiella pneumoniae; settings: for MIC: Klebsiella pneumoniae, ECL8, read-out: K. pneumoniae Ecl8 MIC; for K. pneumoniae Ecl8 Interp.: S/R interpretation by EUCAST breakpoint, ECOFF or fold vs QC strain
K. pneumoniae NCTC 13438 = test: as above; assay type: cell-based, Klebsiella pneumoniae; settings: for MIC: Klebsiella pneumoniae, NCTC13438, read-out: K. pneumoniae NCTC 13438 MIC; for K. pneumoniae NCTC 13438 Interp.: S/R interpretation by EUCAST breakpoint, ECOFF or fold vs QC strain
A. baumannii NCTC 13424 = test: as above; assay type: cell-based, Acinetobacter baumannii; settings: for MIC: Acinetobacter baumannii, NCTC13424, read-out: A. baumannii NCTC 13424 MIC; for A. baumannii NCTC 13424 Interp.: S/R interpretation by EUCAST breakpoint, ECOFF or fold vs QC strain
[1] = test system: primary screening strains (A. baumannii NCTC 13424, K. pneumoniae NCTC 13438, K. pneumoniae Ecl8); test: HTS / susceptibility assay with the primary screening strains; assay type: cell-based; settings: 50 mg L^−1, positive control
Summary of the method: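 Broth microdilution (EUCAST method adapted to 384-well); inoculum 5 × 10^5 CFU mL−1 (OD600 0.0005); static at 37 °C in 5% CO2 for 24 h (K. pneumoniae) or 20 h (A. baumannii); compound at one concentration in duplicate, or two concentrations (1.4–68.0 μM, 0.5% DMSO) singly for one library; OD600 read; % growth inhibition normalised between apramycin 50 mg L−1 and DMSO wells; actives called at 3σ.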

Compound	MIC (K. pneumoniae Ecl8)	K. pneumoniae Ecl8 Interp. (K. pneumoniae Ecl8)	MIC (K. pneumoniae NCTC 13438)	K. pneumoniae NCTC 13438 Interp. (K. pneumoniae NCTC 13438)	MIC (A. baumannii NCTC 13424)	A. baumannii NCTC 13424 Interp. (A. baumannii NCTC 13424)	growth inhibition of primary screening strains [1]
C[C@@H]1O[C@@H]1P(=O)(O)O [Fosfomycin]	64 µg/mL (≈ 464 µM)	R	16 µg/mL (≈ 116 µM)	S	64 µg/mL (≈ 464 µM)		
COc1cc(Cc2cnc(N)nc2N)cc(OC)c1OC [Trimethoprim]	4 µg/mL (≈ 13.8 µM)	S	> 512 µg/mL	R	128 µg/mL (≈ 441 µM)	R	
CO/N=C(\C(=O)N[C@@H]1C(=O)N2C(C(=O)[O-])=C(C[N+]3(C)CCCC3)CS[C@H]12)c1csc(N)n1 [Cefepime]	0.12 µg/mL (≈ 0.25 µM)	S	128 µg/mL (≈ 266 µM)	R	32 µg/mL (≈ 66.6 µM)	R	
O=C(N[C@H](CO)[C@H](O)c1ccc([N+](=O)[O-])cc1)C(Cl)Cl [Chloramphenicol]	4 µg/mL (≈ 12.4 µM)	S	32 µg/mL (≈ 99 µM)	R	64 µg/mL (≈ 198 µM)		
C[C@@H](O)[C@H]1C(=O)N2C(C(=O)O)=C(SCCN=CN)C[C@H]12 [Imipenem]	0.25 µg/mL (≈ 0.835 µM)	S	128 µg/mL (≈ 428 µM)	R	128 µg/mL (≈ 428 µM)	R	
CN[C@@H]1[C@@H](O[C@H]2O[C@H](CO)[C@@H](N)[C@H](O)[C@H]2O)OC2C[C@@H](N)[C@@H](O[C@H]3[C@H](O)[C@@H](O)[C@H](N)C[C@@H]3N)OC2[C@@H]1O (some centres unmarked) [Apramycin]	4 µg/mL (≈ 7.41 µM)	S ^c	4 µg/mL (≈ 7.41 µM)	S ^c	8 µg/mL (≈ 14.8 µM)	S ^c	completely inhibited the growth
CC(C)(O/N=C(\C(=O)N[C@@H]1C(=O)N2C(C(=O)[O-])=C(C[n+]3ccccc3)CS[C@H]12)c1csc(N)n1)C(=O)O [Ceftazidime]	0.5 µg/mL (≈ 0.915 µM)	S	512 µg/mL (≈ 937 µM)	R	64 µg/mL (≈ 117 µM)	R	
O=C(O)c1cn(C2CC2)c2cc(N3CCNCC3)c(F)cc2c1=O [Ciprofloxacin]			> 512 µg/mL			R	
NC[C@H]1O[C@H](O[C@H]2[C@H](O)[C@@H](O[C@H]3O[C@H](CO)[C@@H](O)[C@H](N)[C@H]3O)[C@H](N)C[C@@H]2N)[C@H](N)C[C@@H]1O [Tobramycin]	1 µg/mL (≈ 2.14 µM)	S	32 µg/mL (≈ 68.4 µM)	R	> 512 µg/mL	R	
NCC[C@H](O)C(=O)N[C@@H]1C[C@H](N)[C@@H](O[C@H]2O[C@H](CN)[C@@H](O)[C@H](O)[C@H]2O)[C@H](O)[C@H]1O[C@H]1O[C@H](CO)[C@@H](O)[C@H](N)[C@H]1O [Amikacin]	2 µg/mL (≈ 3.42 µM)	S	64 µg/mL (≈ 109 µM)	R	> 512 µg/mL	R	
C[C@H]1COc2c(N3CCN(C)CC3)c(F)cc3c(=O)c(C(=O)O)cn1c23 [Levofloxacin]	0.12 µg/mL (≈ 0.332 µM)	S	128 µg/mL (≈ 354 µM)	R	32 µg/mL (≈ 88.6 µM)	R	
C[C@@H](O)[C@H]1C(=O)N2C(C(=O)O)=C(S[C@@H]3CN[C@H](C(=O)N(C)C)C3)[C@H](C)[C@H]12 [Meropenem]	0.06 µg/mL (≈ 0.156 µM)	S		R	64 µg/mL (≈ 167 µM)	R	
CN(C)[C@@H]1C(O)=C(C(N)=O)C(=O)[C@@]2(O)C(O)=C3C(=O)c4c(O)cccc4[C@@](C)(O)[C@H]3C[C@@H]12 [Tetracycline]	1 µg/mL (≈ 2.25 µM)	S ^b	4 µg/mL (≈ 9 µM)	S ^b	256 µg/mL (≈ 576 µM)	R ^b	
Polymyxin B		S ^c		S ^c		S ^c	
CN(C)c1ccc(O)c2c1C[C@H]1C[C@H]3[C@H](N(C)C)C(O)=C(C(N)=O)C(=O)[C@@]3(O)C(O)=C1C2=O [Minocycline]	2 µg/mL (≈ 4.37 µM)	S ^b	4 µg/mL (≈ 8.74 µM)	S ^b	4 µg/mL (≈ 8.74 µM)	S ^b	
C[C@H]1[C@H](NC(=O)/C(=N\OC(C)(C)C(=O)O)c2csc(N)n2)C(=O)N1S(=O)(=O)O [Aztreonam]	0.25 µg/mL (≈ 0.574 µM)	S	> 512 µg/mL	R	32 µg/mL (≈ 73.5 µM)		
Colistin		S ^b		S ^b		S ^b	
Cc1cc(NS(=O)(=O)c2ccc(N)cc2)no1 [Sulfamethoxazole]	64 µg/mL (≈ 253 µM)	R ^c	> 512 µg/mL	R ^c	> 512 µg/mL	R ^c	
CNC(C)C1CCC(N)C(OC2C(N)CC(N)C(OC3OCC(C)(O)C(NC)C3O)C2O)O1 (centres unmarked) [Gentamicin]	1 µg/mL (≈ 2.09 µM)	S	4 µg/mL (≈ 8.38 µM)	R	> 512 µg/mL	R	
CO/N=C(\C(=O)N[C@@H]1C(=O)N2C(C(=O)O)=C(COC(C)=O)CS[C@H]12)c1csc(N)n1 [Cefotaxime]	0.06 µg/mL (≈ 0.132 µM)	S	256 µg/mL (≈ 562 µM)	R	512 µg/mL (≈ 1120 µM)	R	
